Measured values reported in ChEMBL document CHEMBL3425461, “Positron emission tomography to elucidate pharmacokinetic differences of regioisomeric retinoid x receptor agonists” (ACS Med Chem Lett, 2015).
Blank lines part the entries; values can stand above or below the compound they belong to.

Experiments:
[1] = Drug level in ICR mouse plasma at 30 mg/kg, po administered as single dose measured after 1 hr; type: ADME, organism-based; parameters: dose 30 mg/kg, route oral
How it was run: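 Single oral dose of 30 mg/kg given as 0.5% CMC suspension to mice; blood and brain concentrations of non-radioactive compound measured 1 h after dosing.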

Heart [2] = assay: Drug uptake in ICR mouse heart at 8 to 11 MBq, iv during 0 to 30 mins by PET imaging method; type: ADME, organism-based; conditions: in vivo
How it was run: (§1)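 Tracer in EtOH diluted with saline to 10 MBq, given i.v. or p.o.; 30 min PET scan; blood radioactivity as %ID/mL from heart %ID divided by heart volume; AUC over 0–30 min; bioavailability as dose-corrected oral AUC over i.v. AUC; n = 3–5, mean ± SEM.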

Heart [3] = assay: Drug uptake in ICR mouse heart at 8 to 11 MBq, iv by PET/CT imaging method; type: ADME, organism-based; conditions: in vivo
How it was run: (§2)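 Tracer dissolved in EtOH, diluted with saline to 10 MBq, given i.v. or p.o.; 30 min PET/CT scan, images reconstructed at selected times; organ ROIs defined from PET/CT data; uptake expressed as %ID (organ Bq per whole-body Bq) from mean pixel radioactivity; n = 3–5, mean ± SEM; one-way ANOVA then t-test.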

Duodenum [4] = assay: Drug uptake in ICR mouse duodenum at 8 to 11 MBq, iv by PET/CT imaging method; type: ADME, organism-based; conditions: in vivo; how it was run: as §2
Liver [5] = assay: Drug uptake in ICR mouse liver at 8 to 11 MBq, iv by PET/CT imaging method; type: ADME, organism-based; conditions: in vivo; how it was run: as §2
Kidney [6] = assay: Drug uptake in ICR mouse kidney at 8 to 11 MBq, po by PET/CT imaging method; type: ADME, organism-based; conditions: in vivo
Stomach [7] = assay: Drug uptake in ICR mouse stomach at 8 to 11 MBq, po after 30 mins by PET/CT imaging method; type: ADME, organism-based; conditions: in vivo, 0.5 h; how it was run: as §2
[8] = Drug uptake in ICR mouse urinary bladder at 8 to 11 MBq, iv by PET/CT imaging method; type: ADME, organism-based; conditions: in vivo; how it was run: as §2
Liver [9] = assay: Drug uptake in ICR mouse liver at 8 to 11 MBq, po by PET/CT imaging method; type: ADME, organism-based; conditions: in vivo; how it was run: as §2
Kidney [10] = assay: Drug uptake in ICR mouse kidney at 8 to 11 MBq, iv by PET/CT imaging method; type: ADME, organism-based; conditions: in vivo
Duodenum [11] = assay: Drug uptake in ICR mouse duodenum at 8 to 11 MBq, po by PET/CT imaging method; type: ADME, organism-based; conditions: in vivo; how it was run: as §2
[12] = Drug uptake in ICR mouse urinary bladder at 8 to 11 MBq, po by PET/CT imaging method; type: ADME, organism-based; conditions: in vivo; how it was run: as §2
[13] = Drug uptake in ICR mouse gall bladder at 8 to 11 MBq, po by PET/CT imaging method; type: ADME, organism-based; conditions: in vivo; how it was run: as §2
Stomach [14] = assay: Drug uptake in ICR mouse stomach at 8 to 11 MBq, po by PET/CT imaging method; type: ADME, organism-based; conditions: in vivo; how it was run: as §2
[15] = Drug uptake in ICR mouse gall bladder at 8 to 11 MBq, iv by PET/CT imaging method; type: ADME, organism-based; conditions: in vivo; how it was run: as §2
Heart [16] = assay: Ratio of AUC (0 to 30 mins) in ICR mouse heart at 8 to 11 MBq, po to AUC (0 to 30 mins) in ICR mouse heart at 8 to 11 MBq, iv; type: ADME, organism-based; conditions: in vivo; how it was run: as §1
[17] = biological target: T1, Retinoic acid receptor RXR-alpha (Homo sapiens, UniProt P19793); assay: Agonist activity at RXRalpha (unknown origin) expressed in COS1 cells incubated for 18 hrs by luciferase reporter gene assay; type: cell-based, COS-1
T1 sequence (P19793 whole entry): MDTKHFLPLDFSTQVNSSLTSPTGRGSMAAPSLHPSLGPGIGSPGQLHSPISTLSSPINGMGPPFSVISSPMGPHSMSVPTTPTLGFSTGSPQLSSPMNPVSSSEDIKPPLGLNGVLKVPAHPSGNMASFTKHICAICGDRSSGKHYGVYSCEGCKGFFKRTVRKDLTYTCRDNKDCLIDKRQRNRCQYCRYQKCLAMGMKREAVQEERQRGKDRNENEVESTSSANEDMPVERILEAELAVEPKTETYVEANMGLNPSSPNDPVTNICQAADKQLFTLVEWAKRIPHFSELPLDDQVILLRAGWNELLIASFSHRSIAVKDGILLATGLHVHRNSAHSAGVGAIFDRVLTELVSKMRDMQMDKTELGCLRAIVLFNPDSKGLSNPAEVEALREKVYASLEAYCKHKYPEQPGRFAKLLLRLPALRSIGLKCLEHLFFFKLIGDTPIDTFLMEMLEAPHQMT

[18] = Retention time of the compound by HPLC method; type: physicochemical
How it was run: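 Reversed-phase HPLC, 3 μm column, 0.7 mL/min, methanol/25 mM ammonium acetate pH 5.0 (80:20 v/v) mobile phase, UV detection at 260 nm.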

[19] = AUC in mouse blood at 30 mg/kg, po; type: ADME, organism-based; parameters: dose 30 mg/kg, route oral
How it was run: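 AUC at 30 mg/kg p.o. in mice taken from earlier work; skip.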

[20] = Drug level in ICR mouse brain at 30 mg/kg, po administered as single dose measured after 1 hr
[21] = Ratio of drug level in brain to plasma of ICR mouse at 30 mg/kg, po administered as single dose measured after 1 hr

SMILES: C=C(c1ccc(C(=O)O)cc1)c1cc2c(cc1C)C(C)(C)CCC2(C)C [BEXAROTENE]
concentration at 1 h [1]: 4150 ng/mL

SMILES: CCN(c1ccc(OCC(C)C[18F])c(C(C)C)c1)c1ccc(C(=O)O)cn1 (stereo unspecified)
Drug uptake (Heart [3]): Active
Drug uptake (Duodenum [4]): Active
Drug uptake (Liver [5]): Active
Drug uptake (Kidney [6]): Not Active
Drug uptake (Stomach [7]): Active
Drug uptake [8]: Not Active
Drug uptake (Liver [9]): Active
Drug uptake (Kidney [10]): Not Active
Drug uptake (Duodenum [11]): Active
Drug uptake [12]: Not Active
Drug uptake [13]: Active
Drug uptake (Stomach [14]): Active
Drug uptake [15]: Active
Ratio (Heart [16]): 0.43

SMILES: CCN(c1ccc(C(C)C)c(OCC(C)CF)c1)c1ccc(C(=O)O)cn1 (stereo unspecified)
EC50 [17]: 12 nM
Retention_time [18]: 7.63 min

SMILES: CCN(c1ccc(OCC(C)CF)c(C(C)C)c1)c1ccc(C(=O)O)cn1 (stereo unspecified)
EC50 [17]: 450 nM
Retention_time [18]: 6.7 min

SMILES: CCN(c1ccc(C(C)C)c(OCC(C)C[18F])c1)c1ccc(C(=O)O)cn1 (stereo unspecified)
Drug uptake (Heart [3]): Active
Drug uptake (Duodenum [4]): Active
Drug uptake (Liver [5]): Active
Drug uptake (Kidney [6]): Not Active
Drug uptake (Stomach [7]): Active
Drug uptake [8]: Not Active
Drug uptake (Liver [9]): Active
Drug uptake (Kidney [10]): Not Active
Drug uptake (Duodenum [11]): Active
Drug uptake [12]: Not Active
Drug uptake [13]: Active
Drug uptake (Stomach [14]): Active
Drug uptake [15]: Active
Ratio (Heart [16]): 0.18

Second part, the compound after the results:

Drug uptake (Heart [2]): Active
SMILES: CCN(c1ccc(OCC(C)C)c(C(C)C)c1)c1ccc([11C](=O)O)cn1

Drug uptake (Heart [2]): Active
SMILES: CCN(c1ccc(C(C)C)c(OCC(C)C)c1)c1ccc([11C](=O)O)cn1

AUC [19]: 1140 ng·h/mL
concentration at 1 h [20]: 978 ng/mL
concentration at 1 h [1]: 1320 ng/mL
Retention_time [18]: 12.7 min
Kp at 1 h [21]: 0.74
SMILES: CCN(c1ccc(C(C)C)c(OCC(C)C)c1)c1ccc(C(=O)O)cn1

AUC [19]: 18800 ng·h/mL
concentration at 1 h [20]: 2570 ng/mL
concentration at 1 h [1]: 6760 ng/mL
EC50 [17]: 169 nM
Retention_time [18]: 11.7 min
Kp at 1 h [21]: 0.38
SMILES: CCN(c1ccc(OCC(C)C)c(C(C)C)c1)c1ccc(C(=O)O)cn1
